# Experimental data gathered from unrelated publications.
# Compare with care: the assays were run in different laboratories.
# Target: Platelet-derived growth factor receptor beta (PDGFRB, Homo sapiens, UniProt P09619)
Compound,assay,conditions,quantity,result
Cn1cc(-c2cc(F)cc(N3CCn4c(cc5c4CCCC5)C3=O)c2CO)cc(Nc2ccc(N3CCN(C4COC4)CC3)cn2)c1=O,"enzyme activity, inhibitor",0.1 µM,inhibition,2%
C#Cc1n[nH]c2c(-c3cn([C@@H](C)c4ccccc4)c(=O)[nH]c3=O)cc(F)cc12,"enzyme activity, inhibitor",0.1 µM,inhibition,3.1%
Cn1cncc1[C@](O)(COc1ccc(C#N)cc1-c1ccc(OC(F)(F)F)cc1)c1ccc(C#N)cc1,"cell-free assay, competition with immobilised ligand",1 µM,remaining binding,100%
Nc1ncc(-c2nc(N3CCOCC3)nc(N3CCOCC3)n2)c(C(F)F)n1,"binding, competition with immobilised ligand",10 µM,remaining binding,69%
C#Cc1n[nH]c2c(-c3cn([C@@H](C)c4ccccn4)c(=O)[nH]c3=O)cc(F)cc12,"enzyme activity, inhibitor",0.1 µM,inhibition,4%
Cn1cc(-c2cccc(N3CCc4c(sc5c4CC(C)(C)C5)C3=O)c2CO)cc(Nc2ccncn2)c1=O,"enzyme activity, inhibitor",1 µM,inhibition,3%
COc1ncccc1-c1cnn2ccc(N3CCN(C(=O)OC(C)C)CC3)nc12,"binding, competition with immobilised ligand",1 µM,remaining binding,83%
CC(C)(C)c1cc(C=C(C#N)C#N)cc(Br)c1O,"enzyme activity, inhibitor",0.5 µM,remaining activity,104%
COCc1c(-c2cc3cc(C)cc(OC)c3s2)c2c(N)ncnn2c1CN1CCNC(=O)C1,"cell-free assay, competition with immobilised ligand",1 µM,inhibition,86%
O=c1[nH]c2ccccc2n1C1CCN(Cc2ccc(-c3[nH]c4cc5ncnc5cc4nc3-c3ccccc3)cc2)CC1,enzyme activity,0.5 µM,remaining activity,102%
N#CC1(c2ccccn2)CCN(Cc2cc(C(=O)O)c(=O)n3ccccc23)CC1,"cell-free assay, competition with immobilised ligand",1 µM,remaining binding,100%
